Source: PubChem BioAssay AID743338 (The Scripps Research Institute Molecular Screening Center, 2014)
Activity calls are given as the source filed them.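 Rule for the calls: active = IC50 at or below 10 µM; inactive = IC50 above 10 µM.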

Target: Disintegrin and metalloproteinase domain-containing protein 10 (Homo sapiens) (UniProt O14672)
Assay: ADAM10 protease inhibitors, potency curves – biochemical, QFRET peptide, fluorescence, ADAM10 exosite inhibitor project, late-stage follow-up (AID 743338)
Conditions: recombinant ADAM10, QFRET peptide cleavage
Procedure, shortened: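 System – recombinant human ADAM10 enzyme · Compound dosing – 10-point threefold dilution series, top dose 69.5 µM · Medium – HEPES 50 mM buffer, pH 7.5, with 0.01% Brij · Also added – DM2 quenched peptide substrate · Benchmarks – 1 µM marimastat high, DMSO low · Timing – 30 min preincubation at 25 °C, 3 h reaction · Replication – triplicate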

Sequence of Disintegrin and metalloproteinase domain-containing protein 10 (Homo sapiens) (O14672 214-748 limits assumed): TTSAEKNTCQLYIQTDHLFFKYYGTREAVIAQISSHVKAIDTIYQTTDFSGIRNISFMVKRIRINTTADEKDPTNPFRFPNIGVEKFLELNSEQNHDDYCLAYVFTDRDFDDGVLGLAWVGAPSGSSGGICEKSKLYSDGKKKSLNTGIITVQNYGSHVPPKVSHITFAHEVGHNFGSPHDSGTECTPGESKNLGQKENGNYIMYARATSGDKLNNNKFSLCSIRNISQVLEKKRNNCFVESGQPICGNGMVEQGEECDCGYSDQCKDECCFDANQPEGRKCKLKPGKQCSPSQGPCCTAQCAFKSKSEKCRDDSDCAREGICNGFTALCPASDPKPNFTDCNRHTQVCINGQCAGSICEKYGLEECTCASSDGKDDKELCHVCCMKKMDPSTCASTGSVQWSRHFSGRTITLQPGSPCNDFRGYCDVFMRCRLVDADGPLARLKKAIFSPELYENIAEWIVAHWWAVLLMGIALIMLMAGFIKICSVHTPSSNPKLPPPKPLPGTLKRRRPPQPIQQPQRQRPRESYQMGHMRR

SMILES	IC50
C=C(C)COc1ccc(-c2[nH]ncc2Oc2cccc(OC)c2)c(O)c1	inactive
COc1ccc(-c2ccc(-c3noc(-c4cccc(OC)c4)n3)c(OC)n2)cc1	> 69.5 µM (inactive)
O=C(Nc1ccc(OCC(F)(F)C(F)(F)F)c(C(F)(F)F)c1)c1ccc(Br)cc1	> 69.5 µM (inactive)
CCOc1ccc(NC(=O)CC2SC(=O)N(c3ccccc3)C2=O)cc1 (stereo not drawn)	> 69.5 µM (inactive)
Cc1ccc(CC2(c3ccccc3)NC(=O)NC2=O)cc1 (stereo not drawn)	> 69.5 µM (inactive)
Cc1ccc(OCC(O)Cn2c3ccccc3c3ccccc32)cc1 (stereo not drawn)	> 69.5 µM (inactive)
COc1ccc2nc(SCC(=O)Nc3ccc(S(=O)(=O)N4CCCC4)cc3)c(C#N)cc2c1	> 69.5 µM (inactive)
C=C(C)COc1ccc(-c2[nH]ncc2Oc2ccc(OC)cc2)c(O)c1	inactive
C=C(C)COc1ccc(-c2n[nH]c(C)c2Oc2ccccc2OC)c(O)c1	inactive
O=C(Nc1ccc(OCC(F)(F)C(F)F)c(C(F)(F)F)c1)c1ccc(Cl)cc1	> 69.5 µM (inactive)
O=C(CN(Cc1cccs1)S(=O)(=O)c1ccc(S(=O)(=O)NC2CCCCC2)cc1)Nc1ccccc1	> 69.5 µM (inactive)
Oc1cc2c(cc1C(c1ccc(Cl)c(Cl)c1)N1CCCC1)OCO2 (stereo not drawn)	4.87 µM
Cc1ccc(S(=O)(=O)Nc2ccc(Cl)cc2)cc1NC(=O)c1cc2c(s1)CCCC2	> 69.5 µM (inactive)
O=C(O)CCC(=O)c1c[nH]c2ccccc12	> 69.5 µM (inactive)
O=S(=O)(NCC(Nc1ccc(Cl)cc1)c1ccccc1)c1ccc(Cl)cc1 (stereo not drawn)	> 69.5 µM (inactive)
COc1cccc(C(=O)NNC(=O)C(=O)Nc2ccc(C)c(Cl)c2)c1	6.5 µM
CS(=O)(=O)N(CC(=O)Nc1ccccc1Sc1ccccc1)c1cccc(Br)c1	> 69.5 µM (inactive)
CCCCN(Cc1ccccc1)S(=O)(=O)c1cc(Br)cc2c1N(C(C)=O)C(C)C2 (stereo not drawn)	> 69.5 µM (inactive)
O=C(Nc1ccc(OCC(F)(F)C(F)(F)F)c(C(F)(F)F)c1)c1ccc(F)cc1	> 69.5 µM (inactive)
O=S(=O)(NCC(Nc1ccc(Cl)cc1)c1ccccc1)c1ccccc1 (stereo not drawn)	> 69.5 µM (inactive)
O=C1NC(=O)C(Cc2ccc(Cl)cc2)(c2ccccc2)N1 (stereo not drawn)	inactive
Cc1csc(-c2cnn(-c3ccccc3)c2NC(=O)c2ccc(C(F)(F)F)cc2)n1	> 69.5 µM (inactive)
COc1ccccc1NS(=O)(=O)c1cccc(NC(=O)Nc2ccc(Cl)cc2)c1	> 69.5 µM (inactive)
